From ChEMBL document CHEMBL3875168, “Synthesis and apoptosis inducing studies of triazole linked 3-benzylidene isatin derivatives” (Eur J Med Chem, 2016)
Active and inactive are the calls of the source. The rule behind the calls is not given here.

How the values were obtained:
[1] = Cytotoxicity against human PC3 cells assessed as cell growth inhibition after 48 hrs by MTT assay; format: functional, cell-based; conditions: PC-3, 48 h
Outline: (§1)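 Cell lines (NCCS) grown in DMEM or RPMI with 10% FBS and antibiotic-antimycotic at 37 °C, 5% CO2, 90% humidity. Cells seeded at 3-5×10^3 per well, treated 48 h with serial dilutions in medium beside vehicle control. Medium replaced with MTT (0.5 mg/mL) for 4 h, absorbance read at 570 nm. IC50 taken from concentration-response curves; sunitinib served as reference.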

[2] = Cytotoxicity against human BT549 cells assessed as cell growth inhibition after 48 hrs by MTT assay; format: functional, cell-based; conditions: BT-549, 48 h; outline: as §1
[3] = Cytotoxicity against human HeLa cells assessed as cell growth inhibition after 48 hrs by MTT assay; format: functional, cell-based; outline: as §1
[4] = Cytotoxicity against human RWPE1 cells assessed as cell growth inhibition after 48 hrs by MTT assay; format: toxicity, cell-based, RWPE-1
[5] = test system: DU-145; assay: Induction of morphological changes in human DU145 cells assessed as membrane blebbing at 1.25 to 5 uM after 48 hrs by acridine orange/ethidium bromide-dual staining based fluorescence microscopic method; format: functional, cell-based
Outline: (§2)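 DU145 plated at 1×10^6 cells/mL, treated at several concentrations and kept 48 h at 37 °C in 5% CO2. Equal volumes of acridine orange and ethidium bromide (10 μg/mL) added, and cells imaged within 10 min by fluorescence microscopy (excitation 488 nm, emission 550 nm) at 200x.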

[6] = test system: DU-145; assay: Induction of morphological changes in human DU145 cells assessed as apoptotic body formation at 1.25 to 5 uM after 48 hrs by acridine orange/ethidium bromide-dual staining based fluorescence microscopic method; format: functional, cell-based; outline: as §2
[7] = test system: DU-145; assay: Induction of apoptosis in human DU145 cells assessed as condensation of nucleus at 2.5 to 5 uM after 48 hrs by DAPI staining based fluorescence microscopic method; format: functional, cell-based
Outline: (§3)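 DU145 treated for 48 h, PBS-washed, permeabilized with 0.1% Tween 20 for 10 min and stained with 1 μM DAPI. Nuclear morphology of control and treated cells viewed by fluorescence microscopy (excitation 359 nm, emission 461 nm) at 200x.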

[8] = test system: DU-145; assay: Induction of apoptosis in human DU145 cells assessed as formation of fragmented nuclei at 2.5 to 5 uM after 48 hrs by DAPI staining based fluorescence microscopic method; format: functional, cell-based; outline: as §3
[9] = test system: DU-145; assay: Induction of apoptosis in human DU145 cells assessed as necrotic cells at 1.25 uM after 24 hrs by Annexin V-FITC/propidium iodide staining based flow cytometry (reference value: 2.14%); format: functional
[10] = test system: DU-145; assay: Induction of apoptosis in human DU145 cells assessed as late apoptotic cells at 1.25 uM after 24 hrs by Annexin V-FITC/propidium iodide staining based flow cytometry (reference value: 5.4%); format: functional
[11] = Cell cycle arrest in human DU145 cells assessed as accumulation at sub G1 phase at 2.5 uM after 24 hrs by propidium iodide staining-based flow cytometry (reference value: 0.65%); format: functional; conditions: DU-145
Outline: (§4)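 Compound given to DU145 at 2.5 and 5.0 μM for 24 h alongside untreated cells. Cells harvested, PBS-washed, fixed in ice-cold 70% ethanol, then stained 30 min at 37 °C in the dark with propidium iodide (50 μg/mL) plus RNase A (20 μg/mL) in 0.1% Triton X-100. About 10000 events per sample read by flow cytometry; a representative of three independent experiments is shown.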

[12] = Cell cycle arrest in human DU145 cells assessed as accumulation at G0/G1 phase at 2.5 uM after 24 hrs by propidium iodide staining-based flow cytometry (reference value: 62.81%); format: functional; conditions: DU-145; outline: as §4
[13] = Cell cycle arrest in human DU145 cells assessed as accumulation at S phase at 2.5 uM after 24 hrs by propidium iodide staining-based flow cytometry (reference value: 10.3%); format: functional; conditions: DU-145; outline: as §4
[14] = Cell cycle arrest in human DU145 cells assessed as accumulation at G2/M phase at 2.5 uM after 24 hrs by propidium iodide staining-based flow cytometry (reference value: 29.66%); format: functional; conditions: DU-145; outline: as §4
[15] = Cell cycle arrest in human DU145 cells assessed as accumulation at sub G1 phase at 5 uM after 24 hrs by propidium iodide staining-based flow cytometry (reference value: 0.65%); format: functional; conditions: DU-145; outline: as §4
[16] = test system: DU-145; assay: Induction of apoptosis in human DU145 cells assessed as early apoptotic cells at 1.25 uM after 24 hrs by Annexin V-FITC/propidium iodide staining based flow cytometry (reference value: 2.14%); format: functional
[17] = Cell cycle arrest in human DU145 cells assessed as accumulation at G0/G1 phase at 5 uM after 24 hrs by propidium iodide staining-based flow cytometry (reference value: 62.81%); format: functional; conditions: DU-145; outline: as §4
[18] = Cell cycle arrest in human DU145 cells assessed as accumulation at S phase at 5 uM after 24 hrs by propidium iodide staining-based flow cytometry (reference value: 10.3%); format: functional; conditions: DU-145; outline: as §4
[19] = Cell cycle arrest in human DU145 cells assessed as accumulation at G2/M phase at 5 uM after 24 hrs by propidium iodide staining-based flow cytometry (reference value: 29.66%); format: functional; conditions: DU-145; outline: as §4
[20] = Cell cycle arrest in human DU145 cells assessed as accumulation at G2/M phase after 24 hrs by propidium iodide staining-based flow cytometry; format: functional; conditions: DU-145; outline: as §4
[21] = test system: DU-145; assay: Induction of apoptosis in human DU145 cells assessed as late apoptotic cells at 2.5 uM after 24 hrs by Annexin V-FITC/propidium iodide staining based flow cytometry (reference value: 5.4%); format: functional
[22] = test system: DU-145; assay: Induction of apoptosis in human DU145 cells assessed as necrotic cells at 2.5 uM after 24 hrs by Annexin V-FITC/propidium iodide staining based flow cytometry (reference value: 2.14%); format: functional
[23] = test system: DU-145; assay: Induction of apoptosis in human DU145 cells assessed as early apoptotic cells at 5 uM after 24 hrs by Annexin V-FITC/propidium iodide staining based flow cytometry (reference value: 2.14%; format: functional
[24] = test system: DU-145; assay: Induction of mitochondrial membrane potential loss in human DU145 cells at 5 uM after 24 hrs by flow cytometry (reference value: 5.39%); format: functional
[25] = test system: DU-145; assay: Induction of mitochondrial membrane potential loss in human DU145 cells after 24 hrs by flow cytometry; format: functional, cell-based
[26] = test system: DU-145; assay: Induction of apoptosis in human DU145 cells assessed as increase in cleaved PARP level after 48 hrs by Western blot analysis; format: functional, cell-based
[27] = test system: DU-145; assay: Induction of apoptosis in human DU145 cells assessed as increase in cytochrome c level after 48 hrs by Western blot analysis; format: functional, cell-based
[28] = test system: DU-145; assay: Induction of apoptosis in human DU145 cells assessed as decrease in Bcl2 level after 48 hrs by Western blot analysis; format: functional, cell-based
[29] = test system: DU-145; assay: Induction of apoptosis in human DU145 cells assessed as increase in Bax level after 48 hrs by Western blot analysis; format: functional, cell-based
[30] = test system: DU-145; assay: Induction of apoptosis in human DU145 cells after 24 hrs by Annexin V-FITC/propidium iodide staining based flow cytometry; format: functional, cell-based
[31] = test system: DU-145; assay: Induction of apoptosis in human DU145 cells assessed as increase in necrotic cells after 24 hrs by Annexin V-FITC/propidium iodide staining based flow cytometry; format: functional, cell-based
[32] = test system: DU-145; assay: Induction of apoptosis in human DU145 cells assessed as increase in intracellular reactive oxygen species at 2.5 to 5 uM after 24 hrs in presence of N-acetyl cysteine by DCFDA dye based spectrofluorometer; format: functional, cell-based

Which IC50 [1] does the source give for `O=C1Nc2ccc(C(c3ccccc3)c3ccccc3)cc2/C1=C/c1cccc(OCc2cn(Cc3ccccc3)nn2)c1` here?
The IC50 was 17.2 µM.

And the IC50 [2]?
The IC50 was 15.8 µM.

What about the IC50 [3] of the same compound?
Its IC50 is 4.28 µM.

What about the IC50 at 48 h [4] of the same compound?
The IC50 at 48 h was 21.4 µM.

And the Activity [5]?
Its Activity is “Active”.

What about the Activity [6] of the same compound?
The Activity was “Active”.

And the Activity [7]?
Its Activity is “Active”.

What about the Activity [8] of the same compound?
The Activity was “Active”.

What about the Activity [9] of the same compound?
Its Activity is 1.82%.

What about the Activity [10] of the same compound?
Its Activity is 9.11%.

What about the Activity [11] of the same compound?
The Activity was 27.6%.

And the Activity [12]?
The Activity was 14.8%.

What about the Activity [13] of the same compound?
Its Activity is 12.7%.

And the Activity [14]?
The Activity was 43.7%.

What about the Activity [15] of the same compound?
Its Activity is 18.3%.

And the Activity [16]?
The Activity was 12.6%.

And the Activity [17]?
The Activity was 10.1%.

What about the Activity [18] of the same compound?
The Activity was 22.5%.

And the Activity [19]?
Its Activity is 48%.

What about the Activity [20] of the same compound?
Its Activity is “Dose-dependent effect”.

And the Activity [21]?
Its Activity is 13%.

What about the Activity [22] of the same compound?
The Activity was 4.41%.

What about the Activity [23] of the same compound?
Its Activity is 13.64%.

And the Activity [24]?
The Activity was 99.7%.

What about the Activity [25] of the same compound?
Its Activity is “Dose-dependent effect”.

And the Activity [26]?
The Activity was “Active”.

What about the Activity [27] of the same compound?
The Activity was “Active”.

And the Activity [28]?
The Activity was “Active”.

And the Activity [29]?
The Activity was “Active”.

And the Activity [30]?
Its Activity is “Dose-dependent effect”.

What about the Activity [31] of the same compound?
Its Activity is “Dose-dependent effect”.

What about the Activity [32] of the same compound?
The Activity was “Active”.
